Laboratory results taken from ChEMBL document CHEMBL4616679, “Fragment Screening Hit Draws Attention to a Novel Transient Pocket Adjacent to the Recognition Site of the tRNA-Modifying Enzyme TGT” (J Med Chem, 2020).
pKi: −log10 of the molar value.

Experiment: Inhibition of Zymomonas mobilis tRNA-guanine transglycosylase expressed in Escherichia coli cells BL21-CodonPlus (DE3)-RIPL in presence of and tRNATyr [-3H]-guanine incubated for 60 mins by liquid scintillation counting based radioactive assay
How it was run: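 Z. mobilis TGT (Strep-tag II removed by thrombin) at 9–150 nM, chosen by expected affinity; tRNA^Tyr held at 1.5 µM with saturating [8-³H]-guanine at 10 µM in 100 mM HEPES pH 7.3, 20 mM MgCl₂, 0.037% (v/v) Tween 20. Four 15 µL aliquots taken at 60 min intervals; guanine incorporation into tRNA read by liquid scintillation counting; Ki from reduction of incorporation rate.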

Structure (SMILES)	pKi
Nc1nc2cc3[nH]c(NCCN4CCOCC4)nc3cc2c(=O)[nH]1	8.22
CNc1nc2cc3c(=O)[nH]c(N)nc3cc2[nH]1	7.24
CNc1nc2cc3c(=O)[nH]cnc3cc2[nH]1	5.15
NC(=O)c1ccc2nc(NCCN3CCOCC3)[nH]c2c1	3.26
CNC(=O)c1ccc2nc(NCCN3CCOCC3)[nH]c2c1	3.58
N=C(N)Nc1ccc2[nH]c(NCCN3CCOCC3)nc2c1	4.24
CNc1nc2ccc(C(=O)NN)cc2[nH]1	3.55
CNc1nc2ccc(C(N)=O)cc2[nH]1	3.52
NNC(=O)c1ccc2nc(NCCN3CCOCC3)[nH]c2c1	3.55
CNC(=O)c1ccc2nc(NC)[nH]c2c1	3.57
CNc1nc2cc3c(cc2[nH]1)CNC(N)=N3	4.77
CNc1nc2cc(NC(=N)N)ccc2[nH]1	4.72
CC#CC1NC(N)=Nc2cc3nc(NC)[nH]c3cc21 (racemic)	4.32
